This note sets out measurements from ChEMBL document CHEMBL4373674, “Structural modification of azolylacryloyl derivatives yields a novel class of covalent modifiers of hemoglobin as potential antisickling agents” (Medchemcomm, 2019).

One data set deals with Erythrocyte. The data set can be described thus: Anti-sickling activity in RBC derived from patient homozygous SS at 2 mM […] by microscopic analysis relative to control. The class given is functional, Homo sapiens.
The target of data set [1] is T1, Hemoglobin HbA (Homo sapiens) (UniProt P69905+P68871). Description: Binding affinity to hemoglobin in whole blood (unknown origin) incubated for 2 hrs. The class given is tissue-based. The procedure, abridged: (§1)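 Normal human whole blood at 20% hematocrit was incubated with compound (1 mM and 2 mM final) for 2 h at 37 °C. Hb–O2 affinity was then measured from oxygen equilibrium curves. Runs were done at least in triplicate.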

For data set [2], the target named is T1, Hemoglobin HbA (Homo sapiens). The data set can be described thus: Binding affinity to hemoglobin in whole blood (unknown origin) at 2 mM incubated for 2 hrs relative to control. The class given is tissue-based. The procedure, abridged: as §1
Data set [3] shares this target. The data set can be described thus: Binding affinity to hemoglobin in whole blood (unknown origin) at 2 mM incubated for 24 hrs. The class given is tissue-based. The procedure, abridged: (§2)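 Normal whole blood was incubated with 2 mM compound at 37 °C for up to 24 h. Aliquots taken at 1, 2, 4, 8 and 24 h were assessed by oxygen equilibrium curves, with DMSO as vehicle control.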

For data set [4] the target is unchanged. Description: Binding affinity to hemoglobin in whole blood (unknown origin) at 1 mM incubated for 2 hrs relative to control. The class given is tissue-based. The procedure, abridged: as §1
A short description of data set [5]: Drug reactivity against cysteine in PBS buffer assessed as assessed as cysteine-compound adduct formation at 2 mM incubated for 3 hrs by UPLC-MS analysis relative to control.
Data set [6] can be described thus: Drug reactivity against cysteine in PBS buffer at 2 mM incubated for 3 hrs by UPLC-MS analysis relative to control.
Data set [7] has as its target T1, Hemoglobin HbA (Homo sapiens). Description: Drug reactivity against betacys93 in hemoglobin (unknown origin) assessed as betacys93-compound adduct formation at 2 mM incubated for 2 hrs by UPLC-MS analysis relative to control. To be noted: in the assay text read “by DTNB disulfide exchange assay” for “by UPLC-MS analysis”. The class given is protein-complex assay. The gist of the method: (§3)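 Hb (50 µM in PBS) was reacted with 2 mM compound (final) at room temperature for 2 h or 16 h. Hb was recovered by centrifugation and 10 kDa ultrafiltration, then washed. Samples were incubated in 0.1 M potassium phosphate pH 8.0 with DTNB for 1 h at 25 °C. Hb content was taken from A576 and free thiol from 2-nitrobenzoate at A412 (ε 14 150 M-1 cm-1). Values are the mean of quadruplicates ± SD. % adduct = 100 − available SH from two βCys93.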

Data set [8] has the same target. The data set can be described thus: Drug reactivity against betacys93 in hemoglobin (unknown origin) assessed as betacys93-compound adduct formation at 2 mM incubated for 16 hrs by UPLC-MS analysis relative to control. The class given is protein-complex assay. The settings on record: in the assay text read “by DTNB disulfide exchange assay” for “by UPLC-MS analysis”. The gist of the method:
as §3

Data set [9] shares this target. Description: Drug reactivity against betacys93 in hemoglobin (unknown origin) assessed as free SH in betacys93 at 2 mM incubated for 16 hrs by UPLC-MS analysis relative to control. The class given is protein-complex assay. To be noted: in the assay text read “by DTNB disulfide exchange assay” for “by UPLC-MS analysis”. The gist of the method:
as §3

The target is the same in data set [10]. Description: Binding affinity to hemoglobin in whole blood (unknown origin) at 2 mM incubated for 8 hrs. The class given is tissue-based. The gist of the method:
as §2

Data set [11] is described as follows: Acute toxicity in Swiss albino mouse assessed as mortality at 2000 mg/kg, po via gavage measured after 24 hrs by OECD 423 guideline based method. The class given is organism-based. To be noted: in vivo. The procedure, abridged:
(§4)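 Male and female Swiss albino mice (22–27 g, 8–10 weeks) were held at about 23 °C on a 12 h light/dark cycle with free food and water. Dosing was a single oral gavage of a 10% suspension in water with 0.5% Tween 80. Groups of n = 3 received 2000 mg/kg (days 1 and 2) or 5000 mg/kg (day 3). Toxic signs and mortality were watched for 24 h.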

Data set [12] in a line: Acute toxicity in Swiss albino mouse assessed as mortality at 5000 mg/kg, po via gavage measured after 24 hrs by OECD 423 guideline based method. The class given is organism-based. The settings on record: in vivo. The gist of the method:
as §4

Activity calls are given as the source filed them. The rule behind the calls is not given here.

T1 sequence (P68871 2-147 partner limits assumed): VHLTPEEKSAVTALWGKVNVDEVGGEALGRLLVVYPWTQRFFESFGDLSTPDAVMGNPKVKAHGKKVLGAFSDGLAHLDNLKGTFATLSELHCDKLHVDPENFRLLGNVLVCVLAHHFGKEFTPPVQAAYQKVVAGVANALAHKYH
T1 sequence (P69905 2-142 limits assumed): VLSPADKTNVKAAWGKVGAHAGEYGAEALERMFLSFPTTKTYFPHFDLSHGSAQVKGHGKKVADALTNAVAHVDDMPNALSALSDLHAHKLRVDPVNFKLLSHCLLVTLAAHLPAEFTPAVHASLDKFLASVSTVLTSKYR

As to `O=C(/C=C/c1ncc[nH]1)c1ccc(OC2CCCCO2)cc1` (configuration not stated), the Activity with Erythrocyte is 7%; in [2], 15.2%; in data set [4] it was 9.9%; in data set [5], 54.9%; in [6], 45.1%. Besides, the result in data set [1] and in data set [3] was Active.
As for `O=C(/C=C/c1ncc[nH]1)c1ccccc1`, the Activity was 10% in data set [7]; 7% in the data set on Erythrocyte; 11.3% in data set [2]; 7% in data set [4]; 21% in data set [8]; 19.6% in [5]. The Activity in [6] came to 80.4%; in data set [9], 79%. The outcome in [1] and in [3] was Active.
On to `O=C(O)CCCOc1ccc(C(=O)/C=C/c2ncc[nH]2)cc1Cl`, for which the Activity in data set [7] came to 11%; in the data set with Erythrocyte it was 2%; in [2], 4.5%; in data set [4], 1.9%; in [8], 30%; in [9], 70%. Moreover, the result in data set [1] and in data set [10] was Active.
As to `COc1ccc(C(=O)/C=C/c2ncc[nH]2)cc1OC`, the Activity in data set [7] turned out to be 9%; in the data set with Erythrocyte, 5%; in data set [2], 6.5%; in data set [4] it was 6.5%; in [8] it was 20%; in data set [5] it was 53.7%. Further, the Activity in data set [6] is 46.3%; in data set [9] it was 80%. Also, the result in data set [1] and in data set [10] was Active.
Consider `COc1ccc(C(=O)/C=C/c2ncc[nH]2)cc1`, for which the Activity entry is “Non-Toxic” in [11]; 11% in data set [7]; 9% in the data set on Erythrocyte; “Toxic” in data set [12]; 11.8% in data set [2]; 8.2% in data set [4]. Besides, the Activity came to 37% in data set [8], 77% in data set [5], 23% in data set [6] and 63% in data set [9]. The outcome in data set [1] and in [3] was Active.
